# Results: paper PMC3320048 (Angiogenesis, 2011)
# Where a SMILES comes first, the peptide text is derived from it. Bridges are numbered along the chain shown (N, C = ends). Where no end group is shown, it is not given here.
# How the values were obtained:
# [1] = tested on: human bladder epithelial cells (HBEC); experiment: LDH release in epithelial cells; format: cell-based; conditions: 150 μg/ml, 24 hours, 37°C
# How it was run: (§1)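 Cells were grown at 37°C in humidified 5% CO2 and treated at about 50% confluence. Test compound (2 mg/ml stock in H2O) was added at 150 μg/ml in 2% FBS for 24 h at 37°C. LDH release was read with a commercial kit and normalised to background death in untreated cells. 0.1% (v/v) Triton X-100 defined maximal release.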
# proliferating HUVEC = experiment: Cytotoxicity assay; format: cell-based
# [2] = tested on: DU145 subcutaneous xenografts; experiment: DU145 tumor treatment study; format: in vivo, mice; conditions: 300 μg i.p. 3x/week
# How it was run: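 Male athymic nude mice carried 2-week-old subcutaneous DU145 flank xenografts averaging 40 mm3 at the start. They received carrier or test compound (300 μg) intraperitoneally three times per week. Tumour volume was measured with calipers at each treatment time point, and mice were weighed on day 15. Groups were compared by unpaired two-tailed t test or one-way ANOVA with Tukey post hoc test.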
# CLIC1 = CLIC1 (Homo sapiens, UniProt O00299); experiment: Saturation binding assay
# How it was run: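 Copper-coated microtiter wells were coated with 2 μg/ml purified His-tagged human CLIC1. Wells were incubated 1 h at room temperature with varying concentrations of carboxyfluorescein-labelled peptide in TBS with 200 mM n-octyl-β-D-glucoside and 1 mM CaCl2. After TBS washes, fluorescence was read at ex 485/em 520. Signal from His-tagged nucleolin-coated wells was subtracted as non-specific binding. Kd was derived from the binding curves.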
# [3] = tested on: neonatal human dermal fibroblasts (NHDF); experiment: LDH release in fibroblasts; format: cell-based; conditions: 150 μg/ml, 24 hours, 37°C
# How it was run: as §1
# HUVEC [4] = experiment: Western blot of cytosolic fractions for LC3 and cathepsins; format: cell-based, human
# How it was run: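 Cytosolic fractions came from treated HUVEC using a subcellular fractionation kit. Proteins were resolved by SDS-PAGE, blotted to PVDF and checked for equal loading with 0.05% Ponceau S. Blots were blocked in 5% milk or BSA, probed overnight at 4°C for cathepsin C, cathepsin D and LC3B, and detected by peroxidase secondary antibodies with ECL. Lysosomes were labelled with 100 nM LysoTracker Red for 1 h before paraformaldehyde fixation.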
# HUVEC [5] = experiment: Flow cytometry assay of CLIC1 cell surface expression in suspended HUVEC; format: cell-based, human; conditions: peptide 300 μM
# fibrinogen = conditions: cited from earlier work
# fibronectin = conditions: cited from earlier work
molecule,measurement,setting,value
CC[C@H](C)[C@@H]1NC(=O)[C@H](CC(C)C)NC(=O)CNC(=O)[C@@H](N)CSSC[C@@H](C(=O)O)NC(=O)[C@H](CCC(=O)O)NC(=O)[C@H](CC(N)=O)NC(=O)[C@H](CCCCN)NC(=O)[C@H](CCC(N)=O)NC(=O)[C@H]([C@@H](C)CC)NC1=O [CLT1] (H-CGLIIQKNEC-OH; disulfide 1-10),cytotoxicity in epithelial cells (LDH release),[1],little effect
same,CLT1-induced cytotoxicity at 4°C,"proliferating HUVEC; HUVEC cultured at 4°C versus 37°C, 150 μg/ml, 24 hours, LDH release",protected endothelial cells from CLT1-induced cytotoxicity
same,cytotoxicity of CLT1 after CLIC1 knockdown,"proliferating HUVEC; HUVEC, CLIC1 siRNA versus control siRNA, 24 hours, LDH release",significantly reduced
same,earliest time at which cytotoxicity was detected,"proliferating HUVEC; HUVEC, LDH release over time",3.5 h
same,body weight of the mice,[2]; day 15 of the treatment study,remained unchanged
same,Kd,CLIC1,10.2 µM
same,cytotoxicity in fibroblasts (LDH release),[3],little effect
"CO/C1=C\C(C)=C\[C@@H](C)[C@@H](O)[C@@H](C)C/C(C)=C/C=C/[C@H](OC)[C@@H]([C@@H](C)[C@@H](O)[C@H](C)[C@@]2(O)C[C@@H](O)[C@H](C)[C@@H](C(C)C)O2)OC1=O [bafilomycin A1, reference compound]",effect of pretreatment on CLT1 cytotoxicity (LDH release),"proliferating HUVEC; HUVEC, 20 nM bafilomycin A1 for 1 hour prior to CLT1 25 μg/ml for 24 hours",ameliorated cytotoxicity of CLT1
CGLKIQKNEC (disulfide 1-10 (inferred)) [CLT1-IK1],LC3-II conversion (autophagy marker),"HUVEC [4]; HUVEC cytosolic fractions, 7 hours, 7.5–75 μg/ml, immunoblot",did not induce
same,"lysosome dysfunction (cathepsin C and D leakage, lysotracker)","HUVEC [4]; HUVEC, 75 μg/ml 24 hours immunoblot, 10 μg/ml fluorescein-conjugated peptide, lysotracker",did not induce
"CNAGESSKNC (disulfide 1-10 (inferred)) [CLT2, reference compound]",tumor growth (tumor volume),"[2]; DU145 xenografts, n=12/treatment group",no anti-angiogenic or anti-tumor effects
GRADSP,effect on CLIC1 cell surface localization induced by CLT1-fibronectin co-aggregates,HUVEC [5],not by an inactive peptide
GRGDSP [reference compound],effect on cytotoxic function of CLT1,"proliferating HUVEC; HUVEC, peptide 300 μM, 24 hours, LDH release",inhibited the cytotoxic function of CLT1
same,effect on CLIC1 cell surface localization induced by CLT1-fibronectin co-aggregates,HUVEC [5],partially inhibited
anginex,aggregate formation when mixed with fibrinogen,fibrinogen,form large insoluble aggregates
same,aggregate formation when mixed with fibronectin,fibronectin,form large insoluble aggregates
